According to ChEMBL document CHEMBL3124806, “Imidazopyridine-fused [1,3]-diazepinones: synthesis and antiproliferative activity” (Eur J Med Chem, 2014):

Columns and labels:
Ovis aries = species on record: Ovis aries; assay: Inhibition of sheep brain tubulin polymerization at 100 uM after 40 mins by DAPI staining-based fluorescence assay
How it was run: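 Microtubular protein was purified from sheep brain by two assembly/disassembly cycles (37 °C/0 °C) in MES buffer (100 mM MES pH 6.6, 1 mM EGTA, 0.5 mM MgCl₂). Compound in DMSO was added to 10 µM tubulin with 10 µM DAPI and incubated 40 min at RT. GTP (1 mM) was then added, and assembly was followed by DAPI fluorescence at 37 °C.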

MDA-MB-435 = assay: Cytotoxicity against human MDA-MB-435 cells assessed as cell growth at 10 uM after 48 hrs by MTT assay relative to untreated control; format: functional; conditions: MDA-MB-435, 48 h, read-out: Activity
How it was run: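 Melanoma lines grown at 37 °C in humidified 5% CO2: MDA-MB-435 in DMEM/Ham's F12 1:1 with 10% FCS and antibiotics, SK-MEL-2 in RPMI-1640 with 10% FCS. Cells plated 24 h, then exposed 48 h to 100–0.01 µM (dilutions from fresh 100 µM stock in medium). MTT 0.5 mg/mL added for 4 h, crystals dissolved in EtOH/DMSO 1:1, absorbance read at 540 nm. Mean ± SD of three independent experiments.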

Row | SMILES | inhibition (Ovis aries) [%] | growth at 10 µM (MDA-MB-435) [%]
1 | C[C@@H]1NC(=O)Nc2nc3ccccn3c2C1=O | 8 | 86
2 | C[C@@H]1NC(c2ccc([N+](=O)[O-])cc2)=Nc2nc3ccccn3c2C1=O | 30 | 99
